How the values were obtained:
[1] = target: T1, Dual specificity tyrosine-phosphorylation-regulated kinase 3 (Homo sapiens) (UniProt O43781); assay: Inhibition of human recombinant DYRK3 at 500 nM related to control ULK1
T1 sequence (whole entry): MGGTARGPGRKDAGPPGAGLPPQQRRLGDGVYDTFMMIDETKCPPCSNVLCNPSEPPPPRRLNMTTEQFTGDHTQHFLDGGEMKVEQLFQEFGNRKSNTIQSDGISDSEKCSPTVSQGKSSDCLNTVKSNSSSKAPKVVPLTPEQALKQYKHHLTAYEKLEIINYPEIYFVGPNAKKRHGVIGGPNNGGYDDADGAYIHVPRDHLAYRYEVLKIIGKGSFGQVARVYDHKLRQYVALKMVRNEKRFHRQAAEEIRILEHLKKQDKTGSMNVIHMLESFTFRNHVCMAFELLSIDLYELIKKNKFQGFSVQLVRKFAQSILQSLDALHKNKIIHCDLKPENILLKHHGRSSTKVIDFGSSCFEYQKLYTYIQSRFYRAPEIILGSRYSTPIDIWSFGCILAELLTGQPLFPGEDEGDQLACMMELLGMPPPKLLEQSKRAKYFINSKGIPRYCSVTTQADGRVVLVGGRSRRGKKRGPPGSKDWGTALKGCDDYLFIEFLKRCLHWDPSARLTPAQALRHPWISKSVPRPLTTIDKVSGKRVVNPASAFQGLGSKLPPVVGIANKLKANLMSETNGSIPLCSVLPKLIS

[2] = target: STE20-like serine/threonine-protein kinase (Homo sapiens) (UniProt Q9H2G2); assay: Inhibition of human recombinant SLK at 500 nM in presence of ATP by radiometric assay relative to control
STE20-like serine/threonine-protein kinase (Homo sapiens), sequence (Q9H2G2 whole entry, looked up): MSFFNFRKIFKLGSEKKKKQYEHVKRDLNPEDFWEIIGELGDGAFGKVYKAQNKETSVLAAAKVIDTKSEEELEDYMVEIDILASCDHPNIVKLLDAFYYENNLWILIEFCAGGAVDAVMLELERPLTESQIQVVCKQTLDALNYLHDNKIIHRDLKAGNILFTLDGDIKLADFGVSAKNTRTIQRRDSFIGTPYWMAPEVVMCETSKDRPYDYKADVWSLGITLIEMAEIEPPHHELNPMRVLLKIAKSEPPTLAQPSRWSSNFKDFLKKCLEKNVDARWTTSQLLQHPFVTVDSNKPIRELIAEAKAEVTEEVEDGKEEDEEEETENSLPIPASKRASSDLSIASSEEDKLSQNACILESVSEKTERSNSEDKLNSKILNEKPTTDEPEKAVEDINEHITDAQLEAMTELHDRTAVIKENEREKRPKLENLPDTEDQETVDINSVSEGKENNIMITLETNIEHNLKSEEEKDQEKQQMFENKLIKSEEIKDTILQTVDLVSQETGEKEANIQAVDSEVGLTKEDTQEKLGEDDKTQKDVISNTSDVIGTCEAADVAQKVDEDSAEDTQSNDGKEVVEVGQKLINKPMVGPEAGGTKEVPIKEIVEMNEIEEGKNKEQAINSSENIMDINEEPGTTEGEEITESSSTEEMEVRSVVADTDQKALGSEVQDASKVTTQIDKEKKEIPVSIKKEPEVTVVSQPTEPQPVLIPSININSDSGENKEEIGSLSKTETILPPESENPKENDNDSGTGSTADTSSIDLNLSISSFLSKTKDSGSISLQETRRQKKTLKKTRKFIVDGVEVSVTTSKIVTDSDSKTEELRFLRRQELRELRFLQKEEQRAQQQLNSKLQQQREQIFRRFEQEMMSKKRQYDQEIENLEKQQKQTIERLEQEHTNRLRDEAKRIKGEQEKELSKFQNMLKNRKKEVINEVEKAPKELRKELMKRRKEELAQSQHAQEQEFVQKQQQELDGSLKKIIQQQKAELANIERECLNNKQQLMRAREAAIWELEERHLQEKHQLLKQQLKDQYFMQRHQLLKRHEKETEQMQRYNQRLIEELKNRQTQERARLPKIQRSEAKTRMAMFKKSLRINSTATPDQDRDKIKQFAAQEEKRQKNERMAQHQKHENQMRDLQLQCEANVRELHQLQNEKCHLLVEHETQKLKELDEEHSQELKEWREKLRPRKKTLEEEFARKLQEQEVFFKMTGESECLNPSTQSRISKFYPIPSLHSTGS

[3] = target: Calcium/calmodulin-dependent protein kinase type 1D (Homo sapiens) (UniProt Q8IU85); assay: Inhibition of human recombinant CaMK1d at 500 nM related to control ULK1
Calcium/calmodulin-dependent protein kinase type 1D (Homo sapiens), sequence (Q8IU85 whole entry, looked up): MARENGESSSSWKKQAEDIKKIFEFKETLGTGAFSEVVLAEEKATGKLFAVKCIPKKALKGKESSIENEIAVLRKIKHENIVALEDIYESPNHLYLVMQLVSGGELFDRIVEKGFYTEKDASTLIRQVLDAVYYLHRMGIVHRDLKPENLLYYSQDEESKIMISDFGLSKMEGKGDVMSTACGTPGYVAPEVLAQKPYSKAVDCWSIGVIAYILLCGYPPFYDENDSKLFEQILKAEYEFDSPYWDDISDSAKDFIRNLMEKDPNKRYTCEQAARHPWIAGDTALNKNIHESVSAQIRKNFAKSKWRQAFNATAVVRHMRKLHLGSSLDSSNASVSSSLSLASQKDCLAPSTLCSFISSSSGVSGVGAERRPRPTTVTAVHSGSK

[4] = target: [Pyruvate dehydrogenase (acetyl-transferring)] kinase isozyme 4, mitochondrial (Homo sapiens) (UniProt Q16654); assay: Inhibition of human recombinant PDHK4 at 15 nM related to control ULK1
[Pyruvate dehydrogenase (acetyl-transferring)] kinase isozyme 4, mitochondrial (Homo sapiens), sequence (Q16654 whole entry, looked up): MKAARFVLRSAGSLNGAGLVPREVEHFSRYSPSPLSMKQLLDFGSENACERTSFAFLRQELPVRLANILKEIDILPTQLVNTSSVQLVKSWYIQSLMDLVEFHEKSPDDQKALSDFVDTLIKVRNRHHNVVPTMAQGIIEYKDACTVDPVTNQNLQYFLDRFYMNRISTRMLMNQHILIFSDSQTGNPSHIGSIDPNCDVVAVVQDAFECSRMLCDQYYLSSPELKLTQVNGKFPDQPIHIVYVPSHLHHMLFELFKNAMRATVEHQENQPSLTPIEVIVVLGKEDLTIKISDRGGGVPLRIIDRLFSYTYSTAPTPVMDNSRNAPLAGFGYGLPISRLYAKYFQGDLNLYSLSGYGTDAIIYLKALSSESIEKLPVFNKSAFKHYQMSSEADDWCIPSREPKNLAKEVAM

[5] = target: T2, Muscle, skeletal receptor tyrosine-protein kinase (Homo sapiens) (UniProt O15146); assay: Inhibition of human recombinant MUSK at 15 nM related to control ULK1
T2 sequence (whole entry): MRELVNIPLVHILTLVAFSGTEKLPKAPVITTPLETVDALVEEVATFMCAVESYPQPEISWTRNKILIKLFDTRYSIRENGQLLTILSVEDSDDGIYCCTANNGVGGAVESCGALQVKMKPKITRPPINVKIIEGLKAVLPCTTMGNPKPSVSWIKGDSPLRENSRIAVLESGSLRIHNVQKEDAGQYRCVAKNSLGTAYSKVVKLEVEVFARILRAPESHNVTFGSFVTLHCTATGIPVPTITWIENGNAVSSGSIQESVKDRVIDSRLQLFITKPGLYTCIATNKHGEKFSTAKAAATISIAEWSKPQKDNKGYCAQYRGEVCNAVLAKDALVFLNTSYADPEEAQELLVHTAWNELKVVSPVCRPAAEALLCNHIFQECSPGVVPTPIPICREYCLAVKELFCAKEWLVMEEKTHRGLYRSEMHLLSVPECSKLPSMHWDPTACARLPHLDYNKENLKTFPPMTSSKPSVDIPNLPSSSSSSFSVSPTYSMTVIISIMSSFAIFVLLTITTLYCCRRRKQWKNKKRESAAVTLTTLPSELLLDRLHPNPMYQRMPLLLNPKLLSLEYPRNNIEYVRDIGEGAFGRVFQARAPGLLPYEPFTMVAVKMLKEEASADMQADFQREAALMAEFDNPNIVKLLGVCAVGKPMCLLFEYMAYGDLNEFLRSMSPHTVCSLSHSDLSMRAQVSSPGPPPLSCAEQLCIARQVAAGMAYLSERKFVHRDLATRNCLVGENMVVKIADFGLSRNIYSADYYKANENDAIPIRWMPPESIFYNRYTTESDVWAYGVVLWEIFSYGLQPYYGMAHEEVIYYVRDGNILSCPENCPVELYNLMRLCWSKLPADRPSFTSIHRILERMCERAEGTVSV

[6] = target: Serine/threonine-protein kinase ATR (Homo sapiens) (UniProt Q13535); assay: Inhibition of human recombinant ATR at 15 nM in presence of ATP by radiometric assay relative to control
Serine/threonine-protein kinase ATR (Homo sapiens), sequence (Q13535 whole entry, looked up): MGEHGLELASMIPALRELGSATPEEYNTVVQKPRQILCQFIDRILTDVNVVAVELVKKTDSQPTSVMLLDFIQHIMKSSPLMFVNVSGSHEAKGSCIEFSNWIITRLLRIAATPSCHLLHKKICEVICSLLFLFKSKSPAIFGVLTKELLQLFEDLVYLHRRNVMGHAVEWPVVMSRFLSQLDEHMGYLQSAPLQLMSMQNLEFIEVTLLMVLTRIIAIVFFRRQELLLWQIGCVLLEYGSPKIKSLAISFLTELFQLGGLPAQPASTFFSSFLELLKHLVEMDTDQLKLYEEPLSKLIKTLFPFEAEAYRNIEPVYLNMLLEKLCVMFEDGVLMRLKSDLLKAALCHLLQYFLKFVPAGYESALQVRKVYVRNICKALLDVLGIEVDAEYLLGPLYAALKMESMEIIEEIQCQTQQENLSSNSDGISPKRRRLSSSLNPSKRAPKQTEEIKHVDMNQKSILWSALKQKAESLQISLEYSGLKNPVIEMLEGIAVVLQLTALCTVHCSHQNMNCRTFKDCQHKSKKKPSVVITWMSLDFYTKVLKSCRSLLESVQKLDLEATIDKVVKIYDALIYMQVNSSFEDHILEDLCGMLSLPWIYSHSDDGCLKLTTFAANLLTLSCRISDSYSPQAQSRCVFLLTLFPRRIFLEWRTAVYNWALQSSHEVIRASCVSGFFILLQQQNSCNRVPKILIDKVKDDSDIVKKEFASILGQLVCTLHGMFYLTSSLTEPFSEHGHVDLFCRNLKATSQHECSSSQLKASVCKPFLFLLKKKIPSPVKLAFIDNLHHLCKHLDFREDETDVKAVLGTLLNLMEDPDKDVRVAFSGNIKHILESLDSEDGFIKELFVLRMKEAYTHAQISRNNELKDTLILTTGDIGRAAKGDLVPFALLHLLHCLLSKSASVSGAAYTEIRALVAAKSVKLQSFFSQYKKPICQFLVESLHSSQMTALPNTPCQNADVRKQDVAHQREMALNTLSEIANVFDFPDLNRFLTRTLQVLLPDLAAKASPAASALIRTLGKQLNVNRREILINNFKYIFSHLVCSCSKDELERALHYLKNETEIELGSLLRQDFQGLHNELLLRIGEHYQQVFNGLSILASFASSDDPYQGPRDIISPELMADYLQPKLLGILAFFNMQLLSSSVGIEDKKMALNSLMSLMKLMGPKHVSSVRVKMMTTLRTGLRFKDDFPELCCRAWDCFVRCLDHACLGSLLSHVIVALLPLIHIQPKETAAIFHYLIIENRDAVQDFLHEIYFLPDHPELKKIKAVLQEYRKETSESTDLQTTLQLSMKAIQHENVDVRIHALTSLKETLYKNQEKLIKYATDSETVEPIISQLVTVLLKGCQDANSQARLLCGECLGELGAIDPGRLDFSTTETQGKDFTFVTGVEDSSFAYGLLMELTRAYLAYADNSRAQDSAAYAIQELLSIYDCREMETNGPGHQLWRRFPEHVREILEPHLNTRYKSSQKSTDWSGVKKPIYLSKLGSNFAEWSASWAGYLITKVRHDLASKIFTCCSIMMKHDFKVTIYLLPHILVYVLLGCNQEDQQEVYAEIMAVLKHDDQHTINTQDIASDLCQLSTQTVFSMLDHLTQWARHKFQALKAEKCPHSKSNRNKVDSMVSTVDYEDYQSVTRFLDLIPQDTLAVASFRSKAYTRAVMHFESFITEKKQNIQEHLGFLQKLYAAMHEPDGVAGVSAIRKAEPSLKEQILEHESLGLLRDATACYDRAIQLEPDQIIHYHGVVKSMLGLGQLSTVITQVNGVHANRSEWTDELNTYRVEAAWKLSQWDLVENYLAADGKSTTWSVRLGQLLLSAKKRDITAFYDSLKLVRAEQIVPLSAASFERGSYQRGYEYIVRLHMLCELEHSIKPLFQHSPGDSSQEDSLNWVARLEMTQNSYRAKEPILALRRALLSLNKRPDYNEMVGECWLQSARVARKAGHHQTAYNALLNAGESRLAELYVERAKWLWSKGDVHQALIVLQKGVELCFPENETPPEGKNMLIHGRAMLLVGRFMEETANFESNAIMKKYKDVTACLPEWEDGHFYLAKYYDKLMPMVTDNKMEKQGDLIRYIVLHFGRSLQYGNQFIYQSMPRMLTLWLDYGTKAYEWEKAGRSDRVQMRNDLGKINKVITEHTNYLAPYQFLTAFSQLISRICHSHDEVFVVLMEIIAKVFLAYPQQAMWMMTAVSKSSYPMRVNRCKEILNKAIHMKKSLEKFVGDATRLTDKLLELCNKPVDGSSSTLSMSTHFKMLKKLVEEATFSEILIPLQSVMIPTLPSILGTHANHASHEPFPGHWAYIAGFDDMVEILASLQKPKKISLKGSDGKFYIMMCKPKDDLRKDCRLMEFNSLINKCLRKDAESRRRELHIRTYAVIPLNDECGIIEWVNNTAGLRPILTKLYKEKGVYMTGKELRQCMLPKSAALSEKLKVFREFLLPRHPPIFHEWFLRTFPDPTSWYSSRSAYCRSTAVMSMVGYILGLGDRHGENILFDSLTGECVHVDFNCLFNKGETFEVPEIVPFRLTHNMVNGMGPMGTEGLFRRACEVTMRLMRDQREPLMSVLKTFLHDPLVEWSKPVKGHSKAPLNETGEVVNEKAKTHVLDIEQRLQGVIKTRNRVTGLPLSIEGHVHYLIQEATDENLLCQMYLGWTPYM
Outline: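 Panel of 327 recombinant human kinases, each assayed in vitro by radiometric activity assay in duplicate at a single inhibitor concentration per compound, chosen with reference to its ULK1 inhibition. Activity remaining was expressed as percent of vehicle control, and percent inhibition was calculated as 100 minus percent activity remaining.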

[7] = target: T3, NUAK family SNF1-like kinase 2 (Homo sapiens) (UniProt Q9H093); assay: Inhibition of human recombinant NuaK2 at 40 nM in presence of ATP by radiometric assay relative to control
T3 sequence (whole entry): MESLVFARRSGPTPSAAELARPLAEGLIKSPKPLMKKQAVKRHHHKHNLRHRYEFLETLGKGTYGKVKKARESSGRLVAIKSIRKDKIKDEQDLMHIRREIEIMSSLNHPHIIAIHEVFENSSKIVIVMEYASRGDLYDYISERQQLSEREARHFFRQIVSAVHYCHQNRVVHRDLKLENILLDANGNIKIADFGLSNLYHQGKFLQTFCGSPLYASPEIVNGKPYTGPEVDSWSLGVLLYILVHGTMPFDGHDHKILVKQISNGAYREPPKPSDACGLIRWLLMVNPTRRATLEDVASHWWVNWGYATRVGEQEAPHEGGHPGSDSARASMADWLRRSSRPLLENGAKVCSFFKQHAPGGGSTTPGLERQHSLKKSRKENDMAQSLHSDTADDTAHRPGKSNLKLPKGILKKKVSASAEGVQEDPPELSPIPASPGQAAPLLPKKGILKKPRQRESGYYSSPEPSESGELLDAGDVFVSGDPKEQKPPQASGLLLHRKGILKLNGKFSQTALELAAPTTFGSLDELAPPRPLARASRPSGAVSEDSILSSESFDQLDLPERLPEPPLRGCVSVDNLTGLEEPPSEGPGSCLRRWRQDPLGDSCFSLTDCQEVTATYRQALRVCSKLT

A fold change (FC) [1] of 0, an inhibition [2] of 15% and a fold change (FC) [3] of 0.07 were found for `CNC(=O)c1ccccc1Oc1nc(Nc2cc(OC)c(OC)c(OC)c2)ncc1Br` in this work.

A fold change (FC) [4] of 0.02, a fold change (FC) [5] of 0 and an inhibition [6] of 4% were found for `CC(C)[C@H](NC(=O)c1cc(-c2cnn3cc(-c4ccc(OCCN5CCCCC5)cc4)cnc23)cs1)C(F)(F)F` in this work.

An inhibition [7] of 3% was found for `O=C(N[C@@H](C1CC1)C(F)(F)F)c1cc(-c2cnn3cc(-c4ccc(F)cc4)cnc23)cs1` in this work.

Source: ChEMBL document CHEMBL5653631, “A Potent and Selective ULK1 Inhibitor Suppresses Autophagy and Sensitizes Cancer Cells to Nutrient Stress” (iScience, 2018)
